The source made the active and inactive calls. The rule behind the calls is not given here.
Experiments:
[1] = target: T1, P2Y purinoceptor 6 (Homo sapiens, UniProt Q15077); assay: Agonist activity at human recombinant P2Y6 receptor expressed in human 1321N1 cells assessed as increase in intracellular calcium level at >100 uM by fluo-4 dye-based spectrofluorometric analysis; format: functional, cell-based
Summary of the method: (§1)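 1321N1 cells stably expressing recombinant hP2Y6-R were trypsin/EDTA-detached, loaded with 1 µM Fluo-4/AM in HBSS (Ca2+/Mg2+) for 25 min at 37 °C, then held 25 min at 37 °C for de-esterification. Stirred cuvette suspension read at ex 488/em 520 nm after compound addition, with UDP as control. Fmax/Fmin set with 0.1% Triton X-100 then 50 mM EDTA; [Ca2+] = Kd(F−Fmin)/(Fmax−F).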

[2] = target: T1, P2Y purinoceptor 6; assay: Antagonist activity at human recombinant P2Y6 receptor expressed in human 1321N1 cells assessed as inhibition of UDP-induced increase in intracellular calcium level at 30 uM incubated for 2 mins prior to UDP induction by fluo-4 dye-based spectrofluorometric analysis; format: functional, cell-based
Summary of the method: (§2)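 hP2Y6-R-expressing 1321N1 cells, Fluo-4/AM-loaded (1 µM, 25 min, 37 °C, then 25 min de-esterification) in HBSS with Ca2+/Mg2+, stirred in a cuvette with fluorescence at 488/520 nm. Analogue given 2 min before 1 µM UDP stimulation. Calcium calculated from Triton X-100/EDTA calibration. Two experiments in duplicate, mean ± SEM; one-way ANOVA against vehicle control.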

[3] = target: T1, P2Y purinoceptor 6; assay: Antagonist activity at human recombinant P2Y6 receptor expressed in human 1321N1 cells assessed as inhibition of UDP-induced increase in intracellular calcium level at 100 uM incubated for 2 mins prior to UDP induction by fluo-4 dye-based spectrofluorometric analysis; format: functional, cell-based; summary of the method: as §2
[4] = target: T1, P2Y purinoceptor 6; assay: Agonist activity at human recombinant P2Y6 receptor expressed in human 1321N1 cells assessed as increase in intracellular calcium level by fluo-4 dye-based spectrofluorometric analysis; format: functional, cell-based; summary of the method: as §1
[5] = target: T2, NPP3 (ectonucleotide pyrophosphatase/phosphodiesterase family member 3) (Homo sapiens, UniProt O14638); assay: Drug metabolism assessed as human NPP3-mediated compound hydrolysis at 100 uM after 3 hrs by HPLC analysis relative to UDP-treated control; format: ADME; conditions: human NPP3 enzyme, read-out: Drug metabolism
T2 sequence (O14638 whole entry): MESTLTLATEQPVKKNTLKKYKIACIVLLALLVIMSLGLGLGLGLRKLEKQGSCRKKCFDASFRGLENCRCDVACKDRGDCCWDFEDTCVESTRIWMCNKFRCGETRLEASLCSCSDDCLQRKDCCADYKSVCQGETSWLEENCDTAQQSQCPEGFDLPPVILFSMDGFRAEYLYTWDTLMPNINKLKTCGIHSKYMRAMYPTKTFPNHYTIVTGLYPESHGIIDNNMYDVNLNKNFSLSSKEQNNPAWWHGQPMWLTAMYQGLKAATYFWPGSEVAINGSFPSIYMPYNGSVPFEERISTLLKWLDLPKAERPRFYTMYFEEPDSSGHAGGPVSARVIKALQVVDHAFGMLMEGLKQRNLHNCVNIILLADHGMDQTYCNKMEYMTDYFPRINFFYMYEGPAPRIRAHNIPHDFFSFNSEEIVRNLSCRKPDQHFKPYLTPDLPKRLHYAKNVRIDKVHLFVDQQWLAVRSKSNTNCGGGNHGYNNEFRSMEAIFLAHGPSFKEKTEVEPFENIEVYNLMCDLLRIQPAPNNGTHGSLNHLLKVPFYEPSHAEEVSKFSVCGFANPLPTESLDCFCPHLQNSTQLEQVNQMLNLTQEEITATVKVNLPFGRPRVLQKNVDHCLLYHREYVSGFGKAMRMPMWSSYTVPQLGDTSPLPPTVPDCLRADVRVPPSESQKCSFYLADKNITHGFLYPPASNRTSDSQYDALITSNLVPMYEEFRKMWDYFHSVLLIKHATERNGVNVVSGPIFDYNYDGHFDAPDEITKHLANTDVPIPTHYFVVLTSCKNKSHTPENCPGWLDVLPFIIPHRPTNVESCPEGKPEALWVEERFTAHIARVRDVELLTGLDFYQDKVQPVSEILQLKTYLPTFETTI
Summary of the method: (§3)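 Compound at 100 µM incubated at 37 °C with hNPP1 for 2 h or hNPP3 for 3 h, in buffer of 1 mM CaCl2, 200 mM NaCl, 10 mM KCl and 100 mM Tris, pH 8.5. Quenched with perchloric acid, neutralized to pH 7 with KOH, then C18 HPLC with isocratic TEAA (pH 7)/CH3CN. Degradation taken from the nucleoside monophosphate peak area minus control, relative to 100% UDP hydrolysis.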

[6] = target: P2Y purinoceptor 2 (Homo sapiens) (UniProt P41231); assay: Agonist activity at human recombinant P2Y2 receptor expressed in human 1321N1 cells assessed as increase in intracellular calcium level by fluo-4 dye-based spectrofluorometric analysis; format: functional, cell-based
[7] = target: T1, P2Y purinoceptor 6; assay: Antagonist activity at human recombinant P2Y6 receptor expressed in human 1321N1 cells assessed as inhibition of UDP-induced increase in intracellular calcium level incubated for 2 mins prior to UDP induction by fluo-4 dye-based spectrofluorometric analysis; format: functional, cell-based; summary of the method: as §2
[8] = target: P2Y purinoceptor 4 (Homo sapiens) (UniProt P51582); assay: Agonist activity at human recombinant P2Y4 receptor expressed in human 1321N1 cells assessed as increase in intracellular calcium level by fluo-4 dye-based spectrofluorometric analysis; format: functional, cell-based
[9] = target: T3, NPP1 (ectonucleotide pyrophosphatase/phosphodiesterase family member 1) (Homo sapiens, UniProt P22413); assay: Drug metabolism assessed as human NPP1-mediated compound hydrolysis at 100 uM after 2 hrs by HPLC analysis relative to UDP-treated control; format: ADME; conditions: human NPP1 enzyme, read-out: Drug metabolism; summary of the method: as §3
T3 sequence (P22413 whole entry): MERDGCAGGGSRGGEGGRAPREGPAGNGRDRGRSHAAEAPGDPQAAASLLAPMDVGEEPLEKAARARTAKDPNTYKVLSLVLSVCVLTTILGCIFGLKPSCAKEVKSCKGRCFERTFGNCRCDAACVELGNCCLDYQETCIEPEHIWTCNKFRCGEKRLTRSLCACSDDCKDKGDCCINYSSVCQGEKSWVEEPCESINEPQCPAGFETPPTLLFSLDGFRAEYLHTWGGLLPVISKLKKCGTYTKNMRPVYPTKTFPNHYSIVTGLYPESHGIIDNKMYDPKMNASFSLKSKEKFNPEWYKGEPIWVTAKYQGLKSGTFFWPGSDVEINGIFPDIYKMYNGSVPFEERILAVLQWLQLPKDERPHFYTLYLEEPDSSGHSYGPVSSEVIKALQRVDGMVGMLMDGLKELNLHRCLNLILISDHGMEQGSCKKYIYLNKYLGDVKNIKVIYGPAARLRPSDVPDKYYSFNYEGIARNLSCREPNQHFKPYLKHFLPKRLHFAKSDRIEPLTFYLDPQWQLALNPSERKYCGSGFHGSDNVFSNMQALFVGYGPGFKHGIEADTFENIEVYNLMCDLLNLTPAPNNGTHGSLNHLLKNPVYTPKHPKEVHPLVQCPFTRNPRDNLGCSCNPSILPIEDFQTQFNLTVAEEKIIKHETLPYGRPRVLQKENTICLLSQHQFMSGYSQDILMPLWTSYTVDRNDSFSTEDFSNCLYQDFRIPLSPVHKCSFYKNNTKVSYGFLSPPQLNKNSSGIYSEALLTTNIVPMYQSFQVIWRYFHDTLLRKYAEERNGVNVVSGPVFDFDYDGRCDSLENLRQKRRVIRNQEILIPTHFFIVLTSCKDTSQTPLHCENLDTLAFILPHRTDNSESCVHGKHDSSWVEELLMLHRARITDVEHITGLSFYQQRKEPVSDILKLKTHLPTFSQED

[10] = target: T1, P2Y purinoceptor 6; assay: Agonist activity at human recombinant P2Y6 receptor expressed in human 1321N1 cells assessed as increase in intracellular calcium level at =>100 uM by fluo-4 dye-based spectrofluorometric analysis; format: functional, cell-based; summary of the method: as §1
[11] = target: T4, Ectonucleotide pyrophosphatase/phosphodiesterase family member 1 (Homo sapiens) (UniProt P22413); assay: Inhibition of human NPP1-mediated UDP hydrolysis at 100 uM after 2 hrs relative to UDP-treated control
T4 sequence (whole entry): T3 sequence (P22413 whole entry)
Summary of the method: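 21.44 µg hNPP1 extract pre-incubated 3 min at 37 °C in 1 mM CaCl2, 140 mM NaCl, 5 mM KCl and 50 mM Tris, pH 8.5. Reaction started with compound and UDP, each 100 µM final. Stopped after 2 h with ice-cold perchloric acid, neutralized with KOH, then HPLC. Compared with UDP-only reference samples. Mean ± S.D. of three experiments.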

[12] = target: T1, P2Y purinoceptor 6; assay: Agonist activity at human recombinant P2Y6 receptor expressed in human 1321N1 cells assessed as induction of calcium release at 100 uM by fluo-4 dye-based spectrofluorometric analysis; format: functional, cell-based
Summary of the method: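 1321N1 astrocytoma cells stably expressing recombinant hP2Y6-R, trypsin/EDTA-detached, loaded with 1 µM Fluo-4/AM in HBSS (Ca2+/Mg2+) for 25 min at 37 °C, then de-esterified 25 min. Stirred suspension in a quartz cuvette, excitation 488 nm and emission 520 nm. Compound added, with UDP as control. Fmax from 0.1% Triton X-100 and Fmin from 50 mM EDTA; [Ca2+]i = Kd(F−Fmin)/(Fmax−F). Two experiments in duplicate.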

[13] = target: T5, Ectonucleotide pyrophosphatase/phosphodiesterase family member 3 (Homo sapiens) (UniProt O14638); assay: Inhibition of human NPP3-mediated UDP hydrolysis at 100 uM after 3 hrs relative to UDP-treated control
T5 sequence (whole entry): T2 sequence (O14638 whole entry)

[14] = target: T1, P2Y purinoceptor 6; assay: Agonist activity at human recombinant P2Y6 receptor expressed in human 1321N1 cells assessed as increase in intracellular calcium level at 10 uM by fluo-4 dye-based spectrofluorometric analysis relative to UDP-treated control; format: functional, cell-based; summary of the method: as §1
[15] = target: T1, P2Y purinoceptor 6; assay: Agonist activity at human recombinant P2Y6 receptor expressed in human 1321N1 cells assessed as increase in intracellular calcium level at 100 uM by fluo-4 dye-based spectrofluorometric analysis relative to UDP-treated control; format: functional, cell-based; summary of the method: as §1

T1 sequence (Q15077 whole entry): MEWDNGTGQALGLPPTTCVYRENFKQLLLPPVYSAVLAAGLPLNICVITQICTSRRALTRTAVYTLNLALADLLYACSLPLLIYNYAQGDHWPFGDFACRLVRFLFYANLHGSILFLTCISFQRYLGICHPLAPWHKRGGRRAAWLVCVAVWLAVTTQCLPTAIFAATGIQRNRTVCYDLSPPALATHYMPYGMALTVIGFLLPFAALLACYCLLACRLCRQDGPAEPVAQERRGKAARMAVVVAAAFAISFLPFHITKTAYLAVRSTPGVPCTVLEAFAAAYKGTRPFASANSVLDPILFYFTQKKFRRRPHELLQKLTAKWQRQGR
P2Y purinoceptor 4 (Homo sapiens), sequence (P51582 whole entry): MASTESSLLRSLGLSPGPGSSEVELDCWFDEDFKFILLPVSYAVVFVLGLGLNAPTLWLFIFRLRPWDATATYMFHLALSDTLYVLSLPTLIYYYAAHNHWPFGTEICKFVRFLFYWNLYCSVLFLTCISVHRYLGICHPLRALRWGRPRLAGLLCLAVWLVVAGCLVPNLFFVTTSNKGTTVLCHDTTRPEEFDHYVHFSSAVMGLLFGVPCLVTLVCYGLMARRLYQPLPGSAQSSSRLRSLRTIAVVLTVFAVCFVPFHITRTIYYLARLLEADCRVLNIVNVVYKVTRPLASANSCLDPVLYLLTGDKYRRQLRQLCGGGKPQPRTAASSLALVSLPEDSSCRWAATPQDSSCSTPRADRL
P2Y purinoceptor 2 (Homo sapiens), sequence (P41231 whole entry): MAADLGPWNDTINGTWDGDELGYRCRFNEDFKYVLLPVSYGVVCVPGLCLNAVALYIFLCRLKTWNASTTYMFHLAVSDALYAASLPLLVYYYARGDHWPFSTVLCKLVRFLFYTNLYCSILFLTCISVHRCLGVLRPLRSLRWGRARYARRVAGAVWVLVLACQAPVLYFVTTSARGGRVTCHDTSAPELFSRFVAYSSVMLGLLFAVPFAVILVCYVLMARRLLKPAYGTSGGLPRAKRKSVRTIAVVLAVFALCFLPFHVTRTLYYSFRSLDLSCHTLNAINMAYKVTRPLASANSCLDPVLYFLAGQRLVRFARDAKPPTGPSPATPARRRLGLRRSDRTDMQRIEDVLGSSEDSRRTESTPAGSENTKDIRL

| inhibition [2] | inhibition [3] | Activity [4] | SMILES | also measured |
| --- | --- | --- | --- | --- |
| inactive | Active | Active | COc1cn([C@@H]2O[C@H](COP(=O)(O)C(Cl)(Cl)P(=O)(O)O)[C@@H](O)[C@H]2O)c(=O)[nH]c1=O |  |
|  | inactive | inactive | O=c1[nH]c(=O)n([C@@H]2O[C@H](COP(=O)(O)CP(=O)(O)O)[C@@H](O)[C@H]2O)cc1-c1ccccc1 |  |
|  | 24% | inactive | CC(C)c1cn([C@@H]2O[C@H](COP(=O)(O)CP(=O)(O)O)[C@@H](O)[C@H]2O)c(=O)[nH]c1=O |  |
|  |  | Active | O=c1[nH]c(=O)n([C@@H]2O[C@H](COP(=O)(O)CP(=O)(O)O)[C@@H](O)[C@H]2O)cc1F |  |
|  | inactive | inactive | Cn1c(=O)ccn([C@@H]2O[C@H](COP(=O)(O)CP(=O)(O)O)[C@@H](O)[C@H]2O)c1=O |  |
| inactive |  | Active | O=c1[nH]c(=O)n([C@@H]2O[C@H](COP(=O)(O)C(Cl)(Cl)P(=O)(O)O)[C@@H](O)[C@H]2O)cc1F |  |
| inactive | 40% | Active | COc1cn([C@@H]2O[C@H](COP(=O)(O)C(F)(F)P(=O)(O)O)[C@@H](O)[C@H]2O)c(=O)[nH]c1=O | Activity [1]: Active |
| inactive | Active | Active | O=c1[nH]c(=O)n([C@@H]2O[C@H](COP(=O)(O)C(F)(F)P(=O)(O)O)[C@@H](O)[C@H]2O)cc1F |  |

Second part, the compound before the results:

| SMILES | inhibition [2] | inhibition [3] | Activity [4] | also measured |
| --- | --- | --- | --- | --- |
| O=c1[nH]c(=O)n([C@H]2C[C@H](O)[C@@H](COP(=O)(O)C(F)(F)P(=O)(O)O)O2)cc1F | inactive |  |  | Activity [1]: inactive |
| O=c1[nH]c(=O)n([C@H]2C[C@H](O)[C@@H](COP(=O)(O)C(Cl)(Cl)P(=O)(O)O)O2)cc1F | inactive |  |  | Activity [1]: inactive |
| O=c1ccn([C@@H]2O[C@H](COP(=O)(O)OS(=O)(=O)O)[C@@H](O)[C@H]2O)c(=O)[nH]1 |  | Active |  | metabolised at 3 h, 100 µM [5]: 28.3%; Activity [6]: inactive; IC50 [7]: 112 µM; Activity [8]: inactive; metabolised at 2 h, 100 µM [9]: 27.9%; Activity [10]: Active |
| O=c1[nH]c(=O)n([C@H]2C[C@H](OP(=O)(O)O)[C@@H](COP(=O)(O)O)O2)cc1F | inactive |  |  | Activity [1]: Active |
| COc1cn([C@@H]2O[C@H](COP(=O)(O)CS(=O)(=O)O)[C@@H](O)[C@H]2O)c(=O)[nH]c1=O |  | inactive |  | metabolised at 3 h, 100 µM [5]: 11%; inhibition [11]: 48.4%; Activity [12]: inactive; metabolised at 2 h, 100 µM [9]: 21.6%; inhibition [13]: 10.5% |
| O=c1ccn([C@@H]2O[C@H](COP(=O)(O)CS(=O)(=O)O)[C@@H](O)[C@H]2O)c(=O)[nH]1 |  | inactive |  | metabolised at 3 h, 100 µM [5]: 13.5%; inhibition [11]: 26.7%; Activity [12]: inactive; metabolised at 2 h, 100 µM [9]: 9.5%; inhibition [13]: 12.2% |
| O=c1[nH]c(=O)n([C@H]2C[C@H](O)[C@@H](COP(=O)(O)CP(=O)(O)O)O2)cc1F | inactive |  |  | Activity [1]: Active |
| COc1cn([C@@H]2O[C@H](COP(=O)(O)CP(=O)(O)O)[C@@H](O)[C@H]2O)c(=O)[nH]c1=O |  |  |  | Activity [14]: 27% |
| Cc1cn([C@@H]2O[C@H](COP(=O)(O)CP(=O)(O)O)[C@@H](O)[C@H]2O)c(=O)[nH]c1=O |  |  |  | Activity [15]: 60% |
| O=c1[nH]c(=O)n([C@@H]2O[C@H](COP(=O)(O)OS(=O)(=O)O)[C@@H](O)[C@H]2O)cc1F |  |  |  | metabolised at 3 h, 100 µM [5]: 44.4%; metabolised at 2 h, 100 µM [9]: 18.9% |

Reference: ChEMBL document CHEMBL3603830, “Synthesis and structure-activity relationship of uracil nucleotide derivatives towards the identification of human P2Y6 receptor antagonists” (Bioorg Med Chem, 2015)
